HCT116 bCat-KO = beta-catenin-lacking colon tumor cell growth suppression | 140,000 tested, 1.5% active | HCT116 beta-catenin knockout viability, CellTiter-Glo, 60 h; hits give low values | viability, % at 10 µM | AID 818;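 active means viability at or under a set limit, the compound median less 4 SD, cut at about 6% in these data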;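 further: 0% = Hyamine 1622 control at 20 µM and 100% = untreated cell control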
H69AR growth 86K = blocks growth of human H69AR lung tumor cells. H69AR lung tumor viability, ATP luminescence, 72 h; hits give low values. viability, % at 10 µM. 85,000 tested, 6% active;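 active means viability at or below 40%; inactive means viability above 40%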;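 further: multidrug resistant small cell line overexpressing MRP-1 efflux transporter; 100% = mean luminescence of untreated control wells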
Lung fibro prol = blocks proliferation of human lung fibroblasts; 85,000 tested, 1.1% active; viability, % at 10 µM; LL 47 human lung fibroblast viability, ATP luminescence; hits give low values; AID 719;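 active means viability at or below 50% in the single dose screen; inactive means viability above 50%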;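 further: compound exposure lasted 72 h before the ATP readout; 100% = median luminescence of untreated cell-only wells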
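Material: Human LL 47 lung fibroblast cells | Input: 1,150 cells/well | Buffer or medium: IMEM plus 15% FBS | Compound dosing: 0.1% DMSO in all compound wells | Times: Overnight cell rest, 72 h compound treatment at 37 °C | Signal: CellTiter-Glo luminescence measuring cellular ATP | Measure: % viability versus median cells-only luminescence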
PTEN del growth = PTEN-deleted cell growth suppression. 140,000 tested, 1.2% active. AID 827. viability, % at 10 µM. HCT116 PTEN-null viability, CellTiter-Glo, 60 h; hits give low values;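 active means viability at or below a set limit, 4 SD under the median of all tested compounds, cut at about 3.7% in these data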;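 further: PTEN knockout HCT116 line with beta catenin targeted HCT116 as companion control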
HUVEC inhibit = blocks proliferation of human endothelial cells. HUVEC proliferation, CellTiter-Glo luminescence, 72 h; hits give low values. viability, % at 10 µM (by protocol). 86,000 tested, 1.1% active. AID 648;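 active means viability at or below 30%; inactive means viability above 30%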;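 further: 100% = median luminescence of DMSO-only cell control wells on each plate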
The depositor's hits bear a star; nt = not tested or not shown. Only a selection was taken, and hits are over-represented in it overall.

SMILES | HCT116 bCat-KO | H69AR growth 86K | Lung fibro prol | PTEN del growth | HUVEC inhibit
C/C(=N\NC(=O)C1(C)CC1(Br)Br)c1ccc(NC(=O)c2ccc(C)o2)cc1 (stereo not drawn) | 74.2 | nt | nt | 70.0 | nt
CCC(=O)Nc1cc(C(=O)OCc2ccc(C(=O)Oc3ccccc3)cc2)ccc1C | 82.9 | nt | nt | 92.7 | nt
O=C(Nc1ccc2nc(-c3cccnc3)[nH]c2c1)C12CC3CC(CC(C3)C1)C2 | 33.5 | 30.1* | 47.5* | 35.2 | 6.0*
O=c1cc(/C=C/c2cccs2)[nH]c2ccccc12 | 13.5 | 24.9* | 78.6 | 21.7 | 56.7
CCOc1ccc2nc(NC(=O)CSc3nnnn3C3CCCCC3)sc2c1 | 88.5 | 1.7* | 91.3 | 81.2 | 79.5
O=C(Oc1nsnc1N1CCOCC1)N(c1ccccc1)c1ccccc1 | 82.2 | 83.8 | nt | 80.5 | 93.3
CCc1nc2ccccc2c(C(=O)OCC(=O)Nc2cccc(S(=O)(=O)N3CCOCC3)c2)c1C | 14.8 | 22.5* | 75.5 | 14.0 | 57.2
COc1ccc([N+](=O)[O-])cc1COc1cc(C)cc2oc(=O)cc(-c3ccccc3)c12 | 27.5 | nt | nt | 33.8 | nt
COc1ccc(C(CCNC(C)c2ccccc2)c2ccc(F)cc2)cc1 (stereo not drawn) | 1.4* | nt | nt | 1.4* | nt
CSc1nnc2c3cc(F)ccc3n(Cc3ccccc3)c2n1 | nt | 33.5* | 81.4 | nt | 56.4
CCOC(=O)N1CCC(n2c(SCC(=O)NCc3ccccc3)nc3ccccc3c2=O)CC1 | 68.2 | 57.5 | 90.7 | 63.0 | 96.2
COc1cccc(C(c2sc3nc(C)nn3c2O)N2CCc3ccccc3C2)c1 (stereo not drawn) | 96.7 | 85.3 | 97.6 | 95.0 | 98.2
CCOC(=O)c1cccc(NC(=O)CSc2nc3ccccc3c(=O)n2CCOC)c1 | 67.3 | 58.6 | 94.8 | 57.7 | 89.2
O=C(CSc1ccc2ccccc2n1)N1CCC(c2noc3ccc(F)cc23)CC1 | 93.2 | 86.7 | 102.4 | 86.5 | 93.2
CCN(CC(=O)Nc1ccc2c(c1)CCC2)Cc1nc2ccccc2c(=O)[nH]1 | 75.3 | 33.2* | 85.5 | 70.7 | 83.9
O=C1OC(c2ccco2)=N/C1=C\c1ccc(-c2cccc(C(F)(F)F)c2)o1 | 93.1 | nt | nt | 89.3 | nt
CCOc1ccc(-n2c(N)c(C(=O)NCc3ccco3)c3nc4ccccc4nc32)cc1 | 11.8 | 11.4* | 103.6 | 8.9 | 86.2
O=C(Nc1cccc2ccccc12)c1ccc(Br)o1 | 99.0 | 81.6 | 107.0 | 97.4 | 90.8
O=C1c2cccc3c(N4CCCCC4)ccc(c23)C(=O)N1c1ccc(Cl)cn1 | nt | 31.3* | 98.0 | nt | 78.7
Cc1ccc(C)c(S(=O)(=O)C(C#N)c2nc3ccccc3nc2N2CC(C)OC(C)C2)c1 (stereo not drawn) | 74.4 | 38.6* | 86.0 | 77.8 | 69.8
O=C(Nc1nnc(C2CC2)s1)c1cc([N+](=O)[O-])ccc1N1CCCCC1 | 79.9 | nt | nt | 74.3 | nt
CCC1CCCCN1c1nc(-c2ccncc2)nc2ccccc12 (stereo not drawn) | 52.5 | 16.7* | 89.3 | 60.6 | 43.4
COc1ccc(N/C(N)=N/c2nc(CSc3ccc(Cl)cc3)cc(=O)[nH]2)cc1 | 78.1 | 16.3* | 93.8 | 74.6 | 53.9
COC(=O)c1ccc2c(=O)n(Cc3ccco3)c(SCC(=O)Nc3ccccc3Cl)nc2c1 | 67.7 | 16.6* | 91.4 | 20.8 | 23.6*
COc1cc([N+](=O)[O-])ccc1NC(=O)C[n+]1ccccc1 | 94.8 | nt | nt | 96.4 | nt
SMILES | HCT116 bCat-KO | H69AR growth 86K | Lung fibro prol | PTEN del growth | HUVEC inhibit
CC(C)CSc1nc2c(c(=O)[nH]c(=O)n2C)n1CC(O)COc1cccc2ccccc12 (stereo not drawn) | 68.0 | 32.2* | 90.8 | 68.0 | 79.2
O=C(Nc1ncnc2sc3c(c12)CCCCC3)c1ccc(F)cc1 | 54.8 | 39.6* | 74.3 | 56.9 | 81.3
COc1ccc(/C(O)=C/c2nc3ccc(C(=O)NCCc4cccc(C)c4)cc3[nH]c2=O)cc1OC | 2.0* | nt | nt | 1.5* | nt
Oc1ccc(CNc2ccccc2)c2cccnc12 | 7.4 | 35.6* | 88.5 | 5.5 | 71.5
c1ccc(-c2ccc(-c3nc(-c4ccccn4)no3)cc2)cc1 | 55.1 | 34.1* | 42.4* | 56.0 | 43.5
COc1ccc(NC(=O)/C(=C/c2cccnc2)NC(=O)c2cccs2)cc1 | 95.3 | nt | nt | 87.5 | nt
COc1cccc(/C=N/Nc2cc(-n3nc(C)cc3-c3ccccc3)ncn2)c1O | 3.8* | nt | nt | 3.5* | nt
O=C(N/C(=C\c1cccnc1)C(=O)N1CCOCC1)c1cccc(Br)c1 | 97.2 | nt | nt | 94.0 | nt
CNC(=O)N(C1=NCC(C)(C)S1)c1ccc(F)c(Cl)c1 | 40.1 | 15.2* | 81.4 | 35.9 | 52.3
O=c1c2ccccc2c(C=Nc2cccc(S(=O)(=O)NCc3ccco3)c2)c(O)n1-c1ccc(Cl)cn1 | 90.3 | nt | nt | 86.7 | nt
COc1ccc(/C=C/C(=O)NCCn2c(C)cc3ccccc32)cc1OC | 70.8 | nt | nt | 67.8 | nt
COc1ccc(/C=C/C(=O)CC(O)(c2ccccc2)C(F)(F)F)cc1 (stereo not drawn) | 44.6 | 38.0* | 87.6 | 45.1 | 61.5
CC1CCc2c(sc(NC(=O)CSc3nnc(-c4ccccc4)o3)c2C#N)C1 (stereo not drawn) | 80.4 | nt | nt | 89.2 | nt

Bioassay records (PubChem BioAssay)
